# High-throughput results: PubChem BioAssay, several laboratories
# Sampled rows, rich in hits. Any-hit rate of the full collection: about 1.3%.
# EP2 modulator – EP2 receptor modulators, cAMP readout, primary screen, cell-based, HTRF cAMP, PGE2 stimulation; Prostaglandin E2 receptor EP2 subtype (Homo sapiens), P43116; EP2-expressing cells, cAMP HTRF FRET, PGE2 co-stimulation; induction, % at 25 µM; 260,000 tested, 0.83% active; AID 940, 2007;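 active = compounds whose cAMP rise, as percent of the full-agonist control response, exceeds 60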;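 also: rat C6 glioma line stably carrying human EP2 under a CMV promoter; the protocol text gives 20 µM as final concentration; 100% = response of wells given 1 µM PGE2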
# Target sequence (P43116 whole entry, looked up): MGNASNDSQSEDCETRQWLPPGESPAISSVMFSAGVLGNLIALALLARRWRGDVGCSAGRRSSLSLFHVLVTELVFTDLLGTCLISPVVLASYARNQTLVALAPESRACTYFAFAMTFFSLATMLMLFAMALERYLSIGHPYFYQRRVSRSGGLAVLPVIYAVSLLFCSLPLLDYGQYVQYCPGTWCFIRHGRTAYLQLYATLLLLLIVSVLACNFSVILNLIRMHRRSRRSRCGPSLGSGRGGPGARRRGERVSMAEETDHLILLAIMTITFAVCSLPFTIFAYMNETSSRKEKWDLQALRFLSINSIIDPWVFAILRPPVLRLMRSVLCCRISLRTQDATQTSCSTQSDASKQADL
# NR2E3 ag-1 – NR2E3 agonists in two-hybrid cells, primary screen, cell-based, luminescence, CHO-S, Gal4-NCOR/VP16-NR2E3; Photoreceptor-specific nuclear receptor (Homo sapiens), Q9Y5X4; luciferase; inhibition of corepressor binding, % at 3.98 µM; 360,000 tested, 0.35% active;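 active = inhibition above the mean of all tested compounds plus 3 SD, cut at about 70% in these data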;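 also: 0% = DMSO with NR2E3 transfected cells and 100% = cells lacking NR2E3 construct; higher means lower luciferase signal from less NR2E3 corepressor binding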
# NR2E3 ag-2 – inhibitors of NR2E3-RetCOR corepressor binding, primary screen, NR2E3 agonist project, biochemical, TR-FRET, GST-NR2E3, biotin-RetCOR | Photoreceptor-specific nuclear receptor (Homo sapiens), Q9Y5X4 | 1536-well | inhibition of corepressor binding, % at 4.78 µM | 320,000 tested, 0.12% active;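 active = percent inhibition above the cutoff of mean plus 3 SD of all tested compounds, set per screening campaign, cut at about 20% in these data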;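 also: 0% = DMSO wells and 100% = biotin wells as full block of FRET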
#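 Test system – NR2E3–RetCOR corepressor complex · Quantity – NR2E3 fusion 1.35 nM · Buffer or medium – Tris pH 7.5 · Incubation – Compound–protein incubation for 5 h at 4 °C · Technique – TR-FRET, Eu(K)-anti-GST donor, streptavidin-D2 acceptor, ex 340, em 617/671 nm · Evaluation – percent inhibition of 671/617 nm emission ratio versus biotin and DMSO controls · Plate – 1536-well format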
# GASC-1 inh – inhibitors of GASC-1 histone demethylase, primary screen, biochemical, fluorescence, DELFIA europium; Lysine-specific demethylase 4C (Homo sapiens), Q9H3R0; GST-JMJD2C(1-420) H3K9me3 demethylation; inhibition, % at 2.35 µM; 330,000 tested, 0.069% active; AID 2099, 2009;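 active = more than half of a compound's replicate wells show inhibition beyond 50%, single wells judged on their own value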;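 also: signal counts dimethyl H3K9 product captured on neutravidin plate; 0% = median of DMSO wells and 100% = 0.3 times that DMSO median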
# Furin inh – human furin inhibitors, primary screen, biochemical, fluorescence intensity; purified furin, fluorogenic substrate cleavage; inhibition, % at 20 µM or 30 µM; 220,000 tested, 0.061% active; AID 463115, 2010; in the data active = inhibition above about 25%
# PGE2 EP2 inh – human EP2 receptor antagonists, primary screen, TR-FRET cAMP, C6 glioma cells; Prostaglandin E2 receptor EP2 subtype (Homo sapiens), P43116; C6 glioma cells expressing human EP2; cells stimulated with saturating PGE2; inhibition, % at 25 µM; 260,000 tested, 0.52% active; AID 1422, 2008;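 active = percent inhibition above 40 after rounding to a whole number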;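 also: rat C6 glioma host cells with rolipram phosphodiesterase inhibitor present; the protocol text gives 20 µM as final concentration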
# NR2E3 ag conf – NR2E3 agonist confirmation in cells, cell-based, luminescence, CHO-S two-hybrid; shares compounds with NR2E3 ag-1; CHO-S mammalian two-hybrid NR2E3-NCOR, luciferase luminescence; inhibition, % at 3.98 µM; 2,300 tested, 51% active; AID 624378, 2012;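 active = average inhibition above a cutoff equal to the mean inhibition of all tested compounds plus one SD, cut at about 70% in these data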;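 also: 0% = DMSO in NR2E3 cells and 100% = DMSO in cells lacking NR2E3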
# VP16 counter – GAL4-VP16 reporter modulators, confirmation, counter-screen for NR2E3 agonist project, cell-based, luminescence, CHO-S, high throughput; AID 624379, 2012; inhibition, % at 3.98 µM; 2,300 tested, 29% active; CHO-S GAL4-VP16 luciferase reporter; shares compounds with NR2E3 ag-1;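 active = mean inhibition above a cutoff equal to the average over all tested compounds plus one standard deviation, cut at about 70% in these data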;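 also: luciferase from a UAS reporter driven by GAL4-VP16 transactivation; 0% = DMSO with VP16-transfected cells and 100% = DMSO with cells lacking VP16; higher means less reporter light so more repression of VP16 activity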
# Active calls of the source: *; . = not tested or not shown.
SMILES,EP2 modulator,NR2E3 ag-1,NR2E3 ag-2,GASC-1 inh,Furin inh,PGE2 EP2 inh,NR2E3 ag conf,VP16 counter
CC(=O)OC1c2ccccc2C(=O)N1c1ccccc1C (stereo unspecified),38,-13,4,-6,-17,8,.,.
Cc1ccc(S(=O)(=O)NCc2ccncc2)cc1,16,74*,-1,-7,-29,19,72*,68
Cc1cc(C)c2cc(CN(Cc3ccccc3)C(c3nnnn3C3CCCC3)C(C)C)c(=O)[nH]c2c1 (stereo unspecified),26,.,.,.,.,8,.,.
O=C(Cc1cccc2ccccc12)NCC(=O)N1CCN(Cc2cccc(C(F)(F)F)c2)CC1,.,59,3,-6,.,.,50,42
CCn1c2cc(C)sc2c2cnn(Cn3nnc4ccccc43)c(=O)c21,-13,.,.,.,.,.,.,.
S=C(NCCc1ccccc1)Nc1cccc2cnccc12,-76,74*,1,-17,-15,7,91*,79*
O=C(c1cc(COc2ccc(F)cc2Cl)on1)N1CCN(C2CCCCC2)C(=O)C1,.,57,-1,-3,.,.,16,24
CC1(C(=O)Nc2ccccc2)CCN1C(=O)Cc1ccc(-c2ccccc2)cc1 (stereo unspecified),.,53,.,.,.,.,46,33
COc1nc(C)cc(C)c1S(=O)(=O)c1ccccc1C,.,-10,0,-13,.,.,.,.
Nc1nc2cc3c(cc2cc1C(=O)NCc1ccc(F)cc1)OCO3,.,88*,.,.,.,.,94*,72*
Cc1ccccc1C(=O)NNC(=S)NC(=O)c1ccc(Cl)cc1Cl,-40,39,-3,-2,-19,16,.,.
COCC1CCCN(C(=O)c2cc(COc3ccc4ncccc4c3)on2)C1 (stereo unspecified),.,105*,2,-3,.,.,94*,87*
Cc1ccccc1OCC(O)CN1CCN(C)CC1 (stereo unspecified),16,-7,4,0,-34,6,.,.
CN(C)S(=O)(=O)c1cccc(CSCc2cccc(S(=O)(=O)N(C)C)c2)c1,.,88*,6,-26,.,.,94*,81*
Cc1cc(Nc2cccc(Cl)c2)nc(NCc2ccccc2)n1,-22,93*,2,-10,6,6,96*,76*
CNC(=O)CSc1nc2cc(S(=O)(=O)Nc3ccc(OC)cc3)ccc2o1,.,15,3,0,.,.,.,.
COc1cccc(CN2CCN(C(=O)c3c(C)noc3C)[C@@H](C)C2)c1,-13,.,.,.,.,.,.,.
O=C(Nc1ccccc1)Nc1cc(Cl)cc(Cl)c1,-59,20,4,3,-9,28,.,.
O=C(O)CSc1nnc(COc2ccc(Br)cc2)o1,-45,.,.,.,.,8,.,.
CC1(C)CC(=O)C(C(c2ccccc2F)C2C(=O)CC(C)(C)CC2=O)C(=O)C1,-8,-11,-2,2,-12,18,.,.
Cc1cccc(Nc2nc(N3CCOCC3)nc(N3CCOCC3)n2)c1,.,57,2,-3,.,.,56,29
O=C(c1csc2ccccc12)N1CCN(c2ccc(Cl)c(Cl)c2)CC1,-39,57,2,8,-15,13,81*,61
CCOC(=O)N1CCN(C(=O)c2ccc(S(=O)(=O)Nc3ccc(C)cc3)cc2)CC1,.,54,.,4,.,.,81*,51
CCOC(=O)c1c(NC(=O)c2ccccc2Cl)sc(C(=O)OC)c1C,23,.,.,.,.,11,.,.
CN(CC(=O)Nc1cccc(F)c1)C(=O)CCN1C(=O)C2CC=CCC2C1=O (stereo unspecified),.,96*,-1,-2,.,.,4,-11
SMILES,EP2 modulator,NR2E3 ag-1,NR2E3 ag-2,GASC-1 inh,Furin inh,PGE2 EP2 inh,NR2E3 ag conf,VP16 counter
Cc1cccc(C)c1OCc1cc(C(=O)N2CCC(c3ccncc3)CC2)no1,.,86*,0,7,.,.,88*,53
CCOC(=O)n1c(=O)n(Cc2ccc(F)cc2)c2ccccc21,41,-13,5,-2,-9,5,.,.
CC(C)(C)[C@H]1C=C(C(=O)Nc2ccccc2)O[C@@H](OCCCCO)C1,.,65,0,-8,.,4,-3,-48
COc1cccc(COc2cc3ccccc3nc2C)c1,-17,73*,1,10,-16,6,94*,76*
Cc1ccc(S(=O)(=O)Nc2ccc3cn[nH]c3c2)c(C)c1,.,15,2,-5,.,.,.,.
Cc1ccnc(NS(=O)(=O)c2ccc(NC(=O)c3ccccc3C(=O)O)cc2)n1,10,.,.,.,.,6,.,.
COCCNC(=S)N/N=C/c1ccccc1C(=O)O,14,13,1,-11,-19,16,.,.
CN(Cc1cnc2nc(N)nc(N)c2n1)c1ccc(C(=O)NC(CCC(=O)O)C(=O)O)cc1 (stereo unspecified),7,62,.,.,.,10,-27,3
CC(C)CNC(=O)C1(N2C(=O)c3ccccc3C2=O)CCCC1,.,51,.,.,.,.,-11,2
COc1cccc(CNc2nc(NCc3ccccc3)nc3ccsc23)c1,.,60,.,.,.,.,51,53
COc1ccc(C)cc1NC(=O)c1ccccc1NS(=O)(=O)c1ccc(Cl)s1,-7,101*,3,17,-20,13,99*,90*
COc1cccc(OCCn2cc(C(=O)c3ccco3)c3ccccc32)c1,8,-31,3,-9,-24,18,.,.
O=S(=O)(/C(=C\c1ccc(C(F)(F)F)cc1)c1nc2ccccc2[nH]1)c1ccccc1,.,91*,.,.,.,.,96*,-12
Clc1cc(Cl)c2c(c1)NC(c1ccncc1)C1CC=CC21 (stereo unspecified),-39,.,.,.,.,4,.,.
COc1ccc(NS(=O)(=O)c2ccc(-n3nnc4ccccc43)c([N+](=O)[O-])c2)cc1,-31,54,-1,-5,-11,11,45,45
Cc1ccc(S(=O)(=O)NCc2ccc(C(=O)N3CCN(c4ccc([N+](=O)[O-])cc4)CC3)cc2)cc1,.,58,-2,-1,.,.,83*,62
Cc1cc(-c2cnc(C)nc2C2CCN(CC(=O)N3CCOCC3)CC2)on1,19,.,.,.,.,.,.,.
CCNC(=O)Nn1c(-c2ccccc2)nc2ccccc2c1=O,7,3,-1,24,-8,8,.,.
